Where only a bound is given, the exact number is not on record here.

For assay [1], the system named is PANC-1. Put plainly: Cytotoxicity against human PANC1 cells in nutrient-deprived condition. The assay is classed as functional. The method in brief:
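PANC-1 cells seeded at 2×10^4 per well, grown 24 h in DMEM at 37 °C, 5% CO₂, PBS-washed, then switched to nutrient-deprived medium (NDM) or DMEM with serial dilutions of pure compounds (1–256 µM). Incubated 24 h, washed, then 2 h with DMEM containing 10% WST-8 and read at 450 nm. Endpoint reported as PC₁₀₀.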

Assay [2] deals with PANC-1. The experiment in a line: Cytotoxicity against human PANC1 cells in nutrient-deprived condition assessed as complete preferential cell death at 1 uM. Type of assay: functional, cell-based. Conditions: TDE = time-dependent effect. The method in brief:
(§1)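 PANC-1 cells (2×10^4 per well, 24 h preculture in DMEM, 37 °C, 5% CO₂) were PBS-washed and exposed in NDM or DMEM for 3, 6, 9, 12 and 24 h. Morphology was checked by phase-contrast microscopy at 20×. Cells were then washed and given 2 h of 10% WST-8 in DMEM, with absorbance read at 450 nm. Viability was taken from the mean of three wells.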

Assay [3] has as its system PANC-1. The experiment in a line: Cytotoxicity against human PANC1 cells in nutrient-deprived condition assessed as preferential cell death within 3 hrs. The assay is classed as functional, cell-based. The essentials: as §1

`CCCC(=O)c1c2c(c3oc(=O)cc(CCC)c3c1O)CC(C(C)(C)O)O2` (stereo not given) returned a Cytotoxicity with PANC-1 [1] of 64 µM.

In the assay on PANC-1 [1], `CC[C@H](O)c1cc(=O)oc2c(C(=O)CC(C)C)c(O)c3c(c12)OC(C)(C)C=C3` gave a Cytotoxicity of 32 µM.

`CCCC(=O)c1c(O)c(CC=C(C)C)c2oc(=O)cc(CCC)c2c1O` showed a Cytotoxicity with PANC-1 [1] of 2 µM.

`CCCC(=O)c1c(O)c(CC=C(C)C)c(O)c2c(-c3ccccc3)cc(=O)oc12` showed a Cytotoxicity in the assay with PANC-1 [1] of 8 µM.

With `CCCC(=O)c1c2c(c3oc(=O)cc(-c4ccccc4)c3c1O)C=CC(C)(C)O2`, the Cytotoxicity in the assay with PANC-1 [1] is greater than 256 µM.

`COc1cc(C[C@H]2C(=O)OC[C@@H]2Cc2ccc(OC)c(OC)c2)ccc1O` [ARCTIGENIN]: the Cytotoxicity in the assay on PANC-1 [1] stood at 1 µM.

In the case of `CCCC(=O)c1c(O)c(C/C=C(\C)CCC=C(C)C)c(O)c2c([C@@H](O)CC)cc(=O)oc12` [KAYEASSAMIN A], in the assay on PANC-1 [1], the Cytotoxicity was determined as 1 µM.

Consider `CCCC(=O)c1c(O)c(C/C=C(\C)CCC=C(C)C)c2oc(=O)cc([C@@H](O)CC)c2c1O` [KAYEASSAMIN B], for which the Cytotoxicity in the assay with PANC-1 [1] turned out to be 1 µM.

Consider `CCC(C)C(=O)c1c(O)c(C/C=C(\C)CCC=C(C)C)c2oc(=O)cc([C@@H](O)CC)c2c1O` (stereo not given in full) [KAYEASSAMIN C], for which, in the assay on PANC-1 [1], the Cytotoxicity turned out to be 4 µM.

With `CC[C@H](O)c1cc(=O)oc2c(C/C=C(\C)CCC=C(C)C)c(O)c(C(=O)CC(C)C)c(O)c12` [KAYEASSAMIN D], in the assay with PANC-1 [2], the Activity result is “tde”. In addition, the Cytotoxicity in the assay on PANC-1 [1] is 1 µM.

As to `CCCC(=O)c1c(O)c(CC=C(C)C)c2oc(=O)cc([C@@H](O)CC)c2c1O` [KAYEASSAMIN E], the Activity entry in the assay with PANC-1 [3] is “Dose-dependent effect”. Also, the Cytotoxicity in the assay with PANC-1 [1] was found to be 1 µM.

`CCC(C)C(=O)c1c(O)c(CC=C(C)C)c2oc(=O)cc([C@@H](O)CC)c2c1O` (stereo not given in full) [KAYEASSAMIN F] registered a Cytotoxicity in the assay on PANC-1 [1] of 2 µM.

As to `CC[C@H](O)c1cc(=O)oc2c(CC=C(C)C)c(O)c(C(=O)CC(C)C)c(O)c12` [KAYEASSAMIN G], the Activity result in the assay on PANC-1 [3] (TDE = time-dependent effect) was “tde”. In the assay on PANC-1 [1], this compound yielded a Cytotoxicity of 1 µM.

The compound `CCCC(=O)c1c(O)c(CC=C(C)C)c2oc(=O)cc3c2c1OC(C)C3` (stereo not given) [KAYEASSAMIN H] showed a Cytotoxicity in the assay with PANC-1 [1] of 64 µM.

As to `CCCC(=O)c1c(O)c2c(c3c([C@@H](O)CC)cc(=O)oc13)OC(C)(CCC=C(C)C)C=C2` (stereo not given in full) [KAYEASSAMIN I], the Cytotoxicity in the assay with PANC-1 [1] amounted to 64 µM.

Turning to `CCCC(=O)c1c(O)c(CC=C(C)C)c2oc(=O)cc(-c3ccccc3)c2c1O` [MAMMEA A/AC], in the assay on PANC-1 [1], the Cytotoxicity turned out to be 16 µM.

Regarding `CC(C)CC(=O)c1c2c(c3oc(=O)cc(-c4ccccc4)c3c1O)C=CC(C)(C)O2` [MAMMEIGIN], the Cytotoxicity with PANC-1 [1] came to 32 µM.
